Test results published in paper PMC9299520 (Nature structural & molecular biology, 2022).

Assays:
5-HT5AR [1] = target: T1, 5-HT5AR (Homo sapiens, UniProt P47898); experiment: BRET2 Gi1-activation assay, WT 5-HT5AR; assay type: cell-based; details: normalized to % of 5-HT
mutant 5-HT5AR [2] = target: mutant 5-HT5AR (Homo sapiens, UniProt P47898, E305A); experiment: BRET2 Gi1-activation assay, mutant 5-HT5ARs; assay type: cell-based; details: mutant E305A
mutant 5-HT5AR [3] = target: mutant 5-HT5AR (Homo sapiens, UniProt P47898, S204C); experiment: BRET2 Gi1-activation assay, mutant 5-HT5ARs; assay type: cell-based; details: mutant S204C
mutant 5-HT5AR (Homo sapiens, UniProt P47898, S204C), sequence (P47898 whole entry S204C): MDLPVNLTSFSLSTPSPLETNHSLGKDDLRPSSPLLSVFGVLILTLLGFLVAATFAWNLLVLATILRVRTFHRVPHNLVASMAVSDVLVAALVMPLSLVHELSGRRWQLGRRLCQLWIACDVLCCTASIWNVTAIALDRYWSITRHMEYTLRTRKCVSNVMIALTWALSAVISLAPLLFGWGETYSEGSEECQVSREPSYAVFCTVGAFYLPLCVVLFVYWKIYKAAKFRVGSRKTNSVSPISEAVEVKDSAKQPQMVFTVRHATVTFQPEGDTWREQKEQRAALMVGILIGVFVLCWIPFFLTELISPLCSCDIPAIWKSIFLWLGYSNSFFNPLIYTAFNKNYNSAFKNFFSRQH

mutant 5-HT5AR [4] = experiment: BRET2 Gi1-activation assay, mutant 5-HT5ARs; assay type: cell-based, human; details: for effect on Gi1 activation: mutants S204A and S204G
5-HT5AR [5] = target: T1, 5-HT5AR; experiment: BRET1 miniGi recruitment assay; assay type: cell-based; details: wild type 5-HT5AR
Outline: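 Transfected cells were plated after at least 24 h onto poly-lysine-coated plates in DMEM with 1% dialyzed FBS, at 40,000 cells/well, and left overnight. They were washed with HBSS/20 mM HEPES pH 7.4, then given coelenterazine h (5 μM final) and test compound dilutions with 0.3% BSA and 0.03% ascorbic acid. After 10 min at room temperature, emissions at 485 and 530 nm were read, and eYFP/Rluc BRET ratio was plotted against concentration.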

mutant 5-HT5AR [6] = target: mutant 5-HT5AR (Homo sapiens, UniProt P47898, A227L); experiment: BRET2 Gi1-activation assay, mutant 5-HT5ARs; assay type: cell-based; details: mutant A227L versus WT
mutant 5-HT5AR (Homo sapiens, UniProt P47898, A227L), sequence (P47898 whole entry A227L): as the sequence (P47898 whole entry S204C) above, with C204S, A227L counted along it

T1 sequence (P47898 whole entry): as the sequence (P47898 whole entry S204C) above, with C204S counted along it
mutant 5-HT5AR (Homo sapiens, UniProt P47898, E305A), sequence (P47898 whole entry E305A): as the sequence (P47898 whole entry S204C) above, with C204S, E305A counted along it

Structure (SMILES) | agonist type for Gi signaling (5-HT5AR [1]) | effect on activation of Gi1 signaling (mutant 5-HT5AR [2]) | effect on Gi1 activation (mutant 5-HT5AR [3]) | effect on Gi1 activation (mutant 5-HT5AR [4]) | miniGi recruitment (5-HT5AR [5]) | increase of efficacy of Gi1 activation (mutant 5-HT5AR [6]) [%] | improvement of potency of Gi1 activation (mutant 5-HT5AR [4]; {})
NCCc1c[nH]c2ccc(C(N)=O)cc12 [5-CT, 5-carboxamidotryptamine] | full agonist | failed to show a large effect | severely affected | dramatically reduced the potency | unable to efficiently recruit miniGi |  | 
NCCc1c[nH]c2ccc(O)cc12 [5-HT, 5-hydroxytryptamine] |  |  | severely affected | modest effects on both the potency and efficacy |  | 20 | more than 30 fold
CC[C@@H](CO)NC(=O)[C@@H]1C=C2c3cccc4[nH]cc(c34)C[C@H]2N(C)C1 [methylergometrine] | full agonist |  |  |  |  |  | 
